Results: paper PMC3823230 (Journal of Cellular and Molecular Medicine, 2012)
Counter-ions that a name gives are not always drawn. Like-named read-outs stand apart in the source and are kept apart here.

Columns and labels:
[1] = tested on: antibiotic-resistant strain (A–E) of P. aeruginosa; assay: MIC against antibiotic-resistant strains; format: cell-based, Pseudomonas aeruginosa; conditions: for MIC: Pseudomonas aeruginosa; for Resistance/sensitivity class, strain A / MIC, P. aeruginosa strain A: antibiotic-resistant strain A; for Resistance/sensitivity class, strain B / MIC, P. aeruginosa strain B: antibiotic-resistant strain B; for Resistance/sensitivity class, strain C / MIC, P. aeruginosa strain C: antibiotic-resistant strain C; for Resistance/sensitivity class, strain D / MIC, P. aeruginosa strain D: antibiotic-resistant strain D; for Resistance/sensitivity class, strain E / MIC, P. aeruginosa strain E: antibiotic-resistant strain E
[2] = tested on: NIBS minipigs, full-thickness excisional wounds; assay: Porcine wound-healing model; format: in vivo, pig; conditions: anti-vWF staining; in comparison to control group; N = 6
Method in brief: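 Three male NIBS minipigs (32.0–33.5 kg) premedicated with ketamine 500 mg/body under isoflurane 2–4%. Four 25 mm, 10 mm-deep full-thickness excisional wounds per side abdomen, 30 mm apart. Peptide 100 μg/ml or saline (200 μl/site) applied on days 0, 2, 4, 6, 8, 10 under polyurethane dressing. Day-12 frozen sections were acetone-fixed (−20°C, 15 min), and capillary EC immunostained with anti-vWF (1:200).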

[3] = tested on: C57BL/6 db/db mice, punch biopsy wounds; assay: Diabetic mouse wound-healing model; format: in vivo; conditions: topical 100 μg/ml
[4] = tested on: db/db mice wounds with methicillin-resistant S. aureus; assay: Diabetic mouse infectious; format: in vivo
Method in brief: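 Male C57BL/6 db/db mice, n = 6–8 per group, backs depilated 3 days before surgery. Under anaesthesia, 15 mm dorsal punch biopsy wounds received 100 μl MRSA (1 × 10^4 cfu/ml) topically, with or without peptide (100 μg/ml) or saline, under semi-permeable polyurethane dressing. Dosing and photographic wound-area measurement on days 0, 2, 4, 7, 9, 11, 14, 16. Means ± S.E.M.; ANOVA with Fisher's PLSD.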

[5] = read-out: MIC, P. aeruginosa strain A
[6] = read-out: MIC, P. aeruginosa strain B
[7] = read-out: MIC, P. aeruginosa strain C
[8] = read-out: MIC, P. aeruginosa strain D
[9] = read-out: MIC, P. aeruginosa strain E

Row | Compound | MIC [1, 5] | MIC [1, 6] | MIC [1, 7] | MIC [1, 8] | MIC [1, 9] | Resistance/sensitivity class, strain A [1] | Resistance/sensitivity class, strain B [1] | Resistance/sensitivity class, strain C [1] | Resistance/sensitivity class, strain D [1] | Resistance/sensitivity class, strain E [1] | further results
1 | C[C@H]1[C@H](NC(=O)/C(=N\OC(C)(C)C(=O)O)c2csc(N)n2)C(=O)N1S(=O)(=O)O [AZT, aztreonam] | < 8 µg/mL | > 16 µg/mL | < 8 µg/mL | < 8 µg/mL | > 16 µg/mL | S | R | S | S | R | 
2 | CC(C)(O/N=C(\C(=O)N[C@@H]1C(=O)N2C(C(=O)[O-])=C(C[n+]3ccccc3)CS[C@H]12)c1csc(N)n1)C(=O)O [CAZ, ceftazidime hydrate] | < 8 µg/mL | < 8 µg/mL | < 8 µg/mL | < 8 µg/mL | > 32 µg/mL | S | S | S | S | R | 
3 | CO/N=C(\C(=O)N[C@@H]1C(=O)N2C(C(=O)O)=C(C[N+]3(C)CCCC3)CS[C@H]12)c1csc(N)n1.Cl.O.[Cl-] [CFPM, cefepime hidrochloride hydrate] |  |  |  |  |  |  |  |  |  |  | MIC, P. aeruginosa strain A [1]: < 8 µg/mL; MIC, P. aeruginosa strain B [1]: < 8 µg/mL; MIC, P. aeruginosa strain C [1]: < 8 µg/mL; MIC, P. aeruginosa strain D [1]: < 8 µg/mL; MIC, P. aeruginosa strain E [1]: > 16 µg/mL
4 | O=C(O)c1cn(C2CC2)c2cc(N3CCNCC3)c(F)cc2c1=O [CPFX, Ciprofloxacin hydrochloride] | < 1 µg/mL | < 1 µg/mL | < 1 µg/mL | < 1 µg/mL | > 2 µg/mL |  |  |  |  |  | 
5 | CCN1CCN(C(=O)N[C@@H](C(=O)N[C@@H]2C(=O)N3C(C(=O)O)=C(CSc4nnnn4C)CS[C@H]23)c2ccc(O)cc2)C(=O)C1=O [CPZ, cefoperazone sodium] | < 16 µg/mL | 32 µg/mL | < 16 µg/mL | < 16 µg/mL | > 32 µg/mL | S |  | S | S | R | 
6 | C[C@@H]1O[C@@H]1P(=O)(O)O [FOM, fosfomycin sodium] | > 16 µg/mL | > 16 µg/mL | > 16 µg/mL | > 16 µg/mL | > 16 µg/mL | R | R | R | R | R | 
7 | C[C@H]1COc2c(N3CCN(C)CC3)c(F)cc3c(=O)c(C(=O)O)cn1c23 [LVFX, levofloxacin hydrate] | < 2 µg/mL | < 2 µg/mL | < 2 µg/mL | 4 µg/mL | > 4 µg/mL | S | S | S | S | R | 
8 | NC[C@H]1O[C@H](O[C@H]2[C@H](O)[C@@H](O[C@H]3O[C@H](CO)[C@@H](O)[C@H](N)[C@H]3O)[C@H](N)C[C@@H]2N)[C@H](N)C[C@@H]1O [TOB, tobramycin] | > 8 µg/mL | < 4 µg/mL | > 8 µg/mL | < 4 µg/mL | < 4 µg/mL | R | S | R | S | S | 
9 | Gentamicin sulfate [GM] |  |  |  |  |  | R | S | R | S |  | MIC, P. aeruginosa strain A [1]: > 8 µg/mL; MIC, P. aeruginosa strain B [1]: < 4 µg/mL; MIC, P. aeruginosa strain C [1]: > 8 µg/mL; MIC, P. aeruginosa strain D [1]: < 4 µg/mL; MIC, P. aeruginosa strain E [1]: 8 µg/mL
10 | LL37: well-known antimicrobial peptide with angiogenic effects |  |  |  |  |  |  |  |  |  |  | Microcapillary density, porcine wound [2]: significantly increased; Blood flow around the wound (LDI), diabetic mouse ([3]; 3 days after operation, compared with control group): significantly increased the blood flow; Spontaneous S. aureus infection of wounds during experiment ([3]; db/db mice): none of the mice; Wound size, diabetic mouse ([3]; db/db mice, day 14, versus control): significantly decreased wound size; Yellow pus on MRSA-infected wounds ([4]; MRSA 1 x 10^4 cfu/ml, co-treatment 100 μg/ml): attenuated the increase of yellow pus; Infectious wound size ([4]; MRSA, 100 μg/ml, days 11, 14 and 16 after treatment): significantly decreased wound size
